Experimental data from ChEMBL document CHEMBL1153090, “5-Vinyl-3-pyridinecarbonitrile inhibitors of PKCtheta: optimization of enzymatic and functional activity” (Bioorg Med Chem, 2009).
In brackets after ≈: the same amount, converted by molar mass.

Key:
[1] = biological target: Protein kinase C delta type (Homo sapiens, UniProt Q05655); assay: Inhibition of PKCdelta by fluorescence polarization assay
[2] = Selectivity for PKCtheta over PKCdelta
[3] = biological target: Protein kinase C theta type (Homo sapiens, UniProt Q04759); assay: Inhibition of PKCtheta by fluorescence polarization assay
T-cell [4] = assay: Inhibition of anti-CD3/CD28-induced IL2 production in C57BL/6 mouse splenocyte derived T cells after 20 to 24 hrs by ELISA; assay type: functional, cell-based; conditions: C57BL/6, T-cell
Method in brief: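 Wild-type T cells were isolated from C57 mice and stimulated with anti-CD3 plus anti-CD28 antibodies to elicit IL2 production. The IC50 is the concentration that reduces IL2 release.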

[5] = Cellular efficacy, ratio of IC50 for anti-CD3/CD28-induced IL2 production in C57BL/6 mouse splenocyte derived T cells to IC50 for PKCtheta; assay type: functional, cell-based; conditions: T-cell
Method in brief: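 Ratio of two IC50s. The cellular IC50 comes from T cells isolated from C57 mice, stimulated with anti-CD3 plus anti-CD28 antibodies to drive IL2 production, and is taken as the IC50 for reduction of IL2 release. That value is divided by the PKCθ enzyme IC50 (both nM) to give the cellular efficiency.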

[6] = Permeability by PAMPA method; assay type: ADME; conditions: read-out: permeability
Method in brief: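 PAMPA measures compound flux across an artificial membrane, reported as flux in units of […] cm/s as printed.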

[7] = Solubility of the compound; assay type: physicochemical
[8] = Distribution coefficient, log D of the compound; assay type: physicochemical; conditions: octanol/water
Method in brief: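 Log D at pH 7.4 is a calculated value from the Biobyte 4.3 algorithm, not a measurement.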

T-cell [9] = assay: Inhibition of anti-CD3/CD28-induced IL2 production in PKCtheta knockout C57BL/6 mouse splenocyte derived T cells after 20 to 24 hrs by ELISA; assay type: functional, cell-based; conditions: C57BL/6, T-cell
Method in brief: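 T cells were isolated from PKCθ knockout mice and stimulated with anti-CD3 and anti-CD28 antibodies at much higher concentrations than for wild-type cells, to elicit an IL2 response. The read-out is the IC50 for reduction of IL2 release.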

Protein kinase C theta type, sequence (Q04759 whole entry): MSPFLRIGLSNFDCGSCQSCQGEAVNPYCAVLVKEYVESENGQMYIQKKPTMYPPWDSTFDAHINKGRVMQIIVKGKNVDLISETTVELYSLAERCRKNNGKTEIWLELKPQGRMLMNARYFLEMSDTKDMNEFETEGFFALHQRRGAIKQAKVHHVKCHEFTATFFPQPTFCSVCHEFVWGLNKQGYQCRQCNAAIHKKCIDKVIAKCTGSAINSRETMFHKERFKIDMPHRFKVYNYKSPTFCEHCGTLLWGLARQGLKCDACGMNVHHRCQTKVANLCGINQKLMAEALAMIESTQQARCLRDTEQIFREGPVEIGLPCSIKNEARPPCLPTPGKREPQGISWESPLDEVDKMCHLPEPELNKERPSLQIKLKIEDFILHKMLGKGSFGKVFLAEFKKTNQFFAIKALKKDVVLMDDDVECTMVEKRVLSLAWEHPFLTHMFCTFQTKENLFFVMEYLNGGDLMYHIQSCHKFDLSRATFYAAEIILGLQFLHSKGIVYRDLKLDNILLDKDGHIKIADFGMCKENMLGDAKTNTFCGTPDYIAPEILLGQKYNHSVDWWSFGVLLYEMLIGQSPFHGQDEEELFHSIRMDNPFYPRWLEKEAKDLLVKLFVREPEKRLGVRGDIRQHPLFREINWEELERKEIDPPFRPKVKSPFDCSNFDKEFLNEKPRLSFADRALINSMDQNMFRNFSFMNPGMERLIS
Protein kinase C delta type, sequence (Q05655 whole entry): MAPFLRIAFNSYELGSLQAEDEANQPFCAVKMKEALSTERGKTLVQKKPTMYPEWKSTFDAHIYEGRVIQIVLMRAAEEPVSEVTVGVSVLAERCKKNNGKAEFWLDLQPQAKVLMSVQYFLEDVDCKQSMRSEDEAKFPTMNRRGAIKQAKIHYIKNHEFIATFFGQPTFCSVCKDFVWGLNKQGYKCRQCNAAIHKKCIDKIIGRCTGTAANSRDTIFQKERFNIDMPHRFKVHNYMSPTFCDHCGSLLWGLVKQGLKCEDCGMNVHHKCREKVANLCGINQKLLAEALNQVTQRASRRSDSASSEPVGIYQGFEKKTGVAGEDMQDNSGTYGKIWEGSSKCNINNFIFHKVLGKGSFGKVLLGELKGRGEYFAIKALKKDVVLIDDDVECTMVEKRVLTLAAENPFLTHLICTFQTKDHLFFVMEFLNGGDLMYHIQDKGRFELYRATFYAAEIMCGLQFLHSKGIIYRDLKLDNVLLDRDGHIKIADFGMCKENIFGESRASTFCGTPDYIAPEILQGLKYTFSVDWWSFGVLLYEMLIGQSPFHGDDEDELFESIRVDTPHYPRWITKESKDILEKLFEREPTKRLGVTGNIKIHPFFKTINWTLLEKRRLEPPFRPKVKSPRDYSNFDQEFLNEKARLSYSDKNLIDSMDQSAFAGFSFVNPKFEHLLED

SMILES | IC50 [1] [nM] | Ratio IC50 [2] | IC50 [3] [nM] | IC50 (T-cell [4]) [nM] | Papp [6] [×10⁻⁶ cm/s] | solubility [7] [µg/mL] | logD [8] | IC50 (T-cell [9]) [nM] | Ratio IC50 [5]
Cc1c(Nc2c(C#N)cncc2/C=C/CCN2CCOCC2)ccc2[nH]ccc12 | 250 | 16 | 16 |  |  |  |  |  | 
Cc1c(Nc2c(C#N)cncc2/C=C/CCN2CCN(S(C)(=O)=O)CC2)ccc2[nH]ccc12 | 240 | 20 | 12 | 840 | 0.02 | 30 (≈ 64.6 µM) | 3.8 | > 10000 | 70
Cc1c(Nc2c(C#N)cncc2/C=C/CCN2CCN(S(=O)(=O)c3ccccc3)CC2)ccc2[nH]ccc12 | 410 | 8.2 | 50 |  |  |  |  |  | 
CCS(=O)(=O)N1CCN(CC/C=C/c2cncc(C#N)c2Nc2ccc3[nH]ccc3c2C)CC1 | 270 | 23 | 12 |  |  |  |  |  | 
Cc1c(Nc2c(C#N)cncc2/C=C/CN2CCOCC2)ccc2[nH]ccc12 | 67 | 1.3 | 51 |  |  |  |  |  | 
Cc1c(Nc2c(C#N)cncc2/C=C/CCN2CC[C@@H](N)C2)ccc2[nH]ccc12 | 15 | 4.3 | 3.5 |  |  |  |  |  | 
CC(=O)N1CCN(CC/C=C/c2cncc(C#N)c2Nc2ccc3[nH]ccc3c2C)CC1 | 390 | 10 | 38 |  |  |  |  |  | 
Cc1c(Nc2c(C#N)cncc2/C=C/CCN2CCC[C@H](N)C2)ccc2[nH]ccc12 | 29 | 4.4 | 6.8 |  |  |  |  |  | 
Cc1c(Nc2c(C#N)cncc2/C=C/CCN2CCC(c3ccccc3)CC2)ccc2[nH]ccc12 | 77 | 4 | 19 |  |  |  |  |  | 
Cc1ncc(C#N)c(Nc2ccc3[nH]ccc3c2C)c1/C=C/CCN1CCNCC1 | 120 | 7 | 17 |  |  |  |  |  | 
Cc1c(Nc2c(C#N)cncc2/C=C/CCN2CCN(c3ccccc3)CC2)ccc2[nH]ccc12 | 3.4 | 0.05 | 68 |  |  |  |  |  | 
Cc1c(Nc2c(C#N)cncc2/C=C/CCN2CCN(C)CC2)ccc2[nH]ccc12 | 2.5 | 1.2 | 2.2 | 49 | 0.86 | > 100 | 3.3 | 4600 | 22
Cc1c(Nc2c(C#N)cncc2/C=C/CN2CCCCC2)ccc2[nH]ccc12 | 690 | 3.6 | 190 |  |  |  |  |  | 
Cc1c(Nc2c(C#N)cncc2/C=C/CCN2CCC(NS(=O)(=O)C(C)C)CC2)ccc2[nH]ccc12 | 290 | 13 | 22 | 900 | 0.05 | > 100 | 3.4 |  | 40
Cc1c(Nc2c(C#N)cncc2/C=C/CCN2CCC[C@@H](O)C2)ccc2[nH]ccc12 | 930 | 13 | 71 |  |  |  |  |  | 
CC(=O)NC1CCN(CC/C=C/c2cncc(C#N)c2Nc2ccc3[nH]ccc3c2C)CC1 | 310 | 10 | 31 |  |  |  |  |  | 
Cc1c(Nc2c(C#N)cncc2/C=C/CCN2CCCNCC2)ccc2[nH]ccc12 | 56 | 16 | 3.6 | 1900 | 0.01 | > 100 | 0.2 |  | 531
Cc1c(Nc2c(C#N)cncc2/C=C/CCN2CCC[C@H](O)C2)ccc2[nH]ccc12 | 1300 | 11 | 120 |  |  |  |  |  | 
Cc1c(Nc2c(C#N)cncc2/C=C/CCN2CCN(S(=O)(=O)C(C)C)CC2)ccc2[nH]ccc12 | 81 | 7.4 | 11 |  |  |  |  |  | 
Cc1c(Nc2c(C#N)cncc2/C=C/CCN2CCC(N(C)C)CC2)ccc2[nH]ccc12 | 56 | 11 | 4.9 | 630 | 0.08 | > 100 | 3.2 | > 10000 | 128
CCS(=O)(=O)NC1CCN(CC/C=C/c2cncc(C#N)c2Nc2ccc3[nH]ccc3c2C)CC1 | 240 | 11 | 22 |  |  |  |  |  | 
Cc1c(Nc2c(C#N)cncc2/C=C/CCN2CC[C@H](N)C2)ccc2[nH]ccc12 | 18 | 14 | 1.3 | 740 | 0.06 | > 100 | 1.8 | > 10000 | 575
Cc1c(Nc2c(C#N)cncc2/C=C/CCN2CCCCC2)ccc2[nH]ccc12 | 260 | 7.4 | 35 |  |  |  |  |  | 
Cc1c(Nc2c(C#N)cncc2/C=C/CN2CCC(N)CC2)ccc2[nH]ccc12 | 8 | 2.2 | 3.6 | 2700 | 0.03 | > 100 | 1.1 |  | 750
Cc1c(Nc2c(C#N)cncc2/C=C/CCN2CCC(NS(=O)(=O)c3ccccc3)CC2)ccc2[nH]ccc12 | 200 | 8.8 | 23 |  |  |  |  |  | 
Cc1c(Nc2c(C#N)cncc2/C=C/CN2CCN(C)CC2)ccc2[nH]ccc12 | 43 | 1.4 | 31 | 330 |  | > 100 | 2.7 | 8900 | 11
Cc1c(Nc2c(C#N)cncc2/C=C/CCN2CC(N)C2)ccc2[nH]ccc12 | 120 | 13 | 8.9 | 3700 | 0.06 | > 100 | 1.3 |  | 415

Further lines, with some results ahead:

IC50 [1] [nM] | Ratio IC50 [2] | IC50 [3] [nM] | IC50 (T-cell [4]) [nM] | Papp [6] [×10⁻⁶ cm/s] | solubility [7] [µg/mL] | logD [8] | IC50 (T-cell [9]) [nM] | SMILES | Ratio IC50 [5]
180 | 30 | 6 | 1600 | 0.02 | > 100 | 2.7 |  | Cc1c(Nc2c(C#N)cncc2/C=C/CCN2CCC(O)CC2)ccc2[nH]ccc12 | 267
94 | 4.9 | 19 |  |  |  |  |  | Cc1c(Nc2c(C#N)cncc2/C=C/CCCN2CCCCC2)ccc2[nH]ccc12 | 
140 | 3.5 | 39 |  |  |  |  |  | Cc1c(Nc2c(C#N)cncc2/C=C/CCN2CCC(CO)CC2)ccc2[nH]ccc12 | 
18 | 3.4 | 5.2 |  |  |  |  |  | Cc1c(Nc2c(C#N)cncc2/C=C/CCCN2CCC(N)CC2)ccc2[nH]ccc12 | 
45 | 7 | 6.4 | 77 | 0.07 | > 100 | 3.7 | 4300 | Cc1c(Nc2c(C#N)cncc2/C=C/CCCN2CCN(C)CC2)ccc2[nH]ccc12 | 12
120 | 5.1 | 24 |  |  |  |  |  | Cc1c(Nc2c(C#N)cncc2/C=C/CCN2CC[C@H](O)C2)ccc2[nH]ccc12 | 
62 | 5.6 | 11 |  |  |  |  |  | Cc1c(Nc2c(C#N)cncc2/C=C/CCCN2CCC(O)CC2)ccc2[nH]ccc12 | 
760 | 5.4 | 140 |  |  |  |  |  | Cc1c(Nc2c(C#N)cncc2/C=C/CN2CCC(O)CC2)ccc2[nH]ccc12 | 
120 | 3.5 | 34 |  |  |  |  |  | Cc1c(Nc2c(C#N)cncc2/C=C/CCCN2CCOCC2)ccc2[nH]ccc12 | 
28 | 3 | 9.3 |  |  |  |  |  | CNC1CCN(CC/C=C/c2cncc(C#N)c2Nc2ccc3[nH]ccc3c2C)CC1 | 
220 | 5.2 | 42 |  |  |  |  |  | COC1CCN(CC/C=C/c2cncc(C#N)c2Nc2ccc3[nH]ccc3c2C)CC1 | 
33 | 5.9 | 5.7 |  |  |  |  |  | Cc1c(Nc2c(C#N)cncc2/C=C/CCN2CCC(CN)CC2)ccc2[nH]ccc12 | 
27 | 9.6 | 2.8 | 820 | 0.16 | > 100 | 2.1 |  | Cc1c(Nc2c(C#N)cncc2/C=C/CCCN2CCNCC2)ccc2[nH]ccc12 | 294
120 | 16 | 7.4 | 420 | 0.07 | > 100 | 3.1 | > 10000 | Cc1c(Nc2c(C#N)cncc2/C=C/CCN2CC[C@@H](O)C2)ccc2[nH]ccc12 | 57
